Measurements from ChEMBL document CHEMBL4480442, “Phloroglucinols with Immunosuppressive Activities from the Fruits of Eucalyptus globulus” (J Nat Prod, 2019).
One block for each compound: values may come before it. Active and inactive are the calls of the source. The calls are words filed in the database; no cut-off is given here.

Columns and labels:
[1] = Cytotoxicity against BALB/c mouse lymph node cells assessed as reduction in cell viability measured after 48 hrs by CCK8 assay; format: cell-based
[2] = Immunosuppressive activity in BALB/c mouse lymph node cells assessed as inhibition of concanavalin A stimulated T-cell proliferation measured after 48 hrs by CCK8 assay; format: functional
[3] = […], ratio of CC50 for BALB/c mouse lymph node cells to IC50 for immunosuppressive activity in BALB/c mouse lymph node cells assessed as inhibition of concanavalin A stimulated T-cell proliferation
Mus musculus [4] = organism: Mus musculus; test: Immunosuppressive activity in concanavalin A stimulated BALB/c mouse lymph node cells assessed as increase in cytochrome c levels in cytoplasm at 1 to 20 uM measured after 48 hrs by Western blotting analysis; format: functional
How it was run: (§1)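 Mouse […] cells, 2 × 10^6 cells/well, ConA (5 μg/mL) with compound at 1, 10, 20 μM for 48 h; cells washed with PBS, protein extracted and Western blotted; band densities quantified as Bax/Bcl-2 ratio and cytoplasmic/mitochondrial cytochrome c ratio; three independent experiments, means ± SEM.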

Mus musculus [5] = organism: Mus musculus; test: Immunosuppressive activity in concanavalin A stimulated BALB/c mouse lymph node cells assessed as caspase-3 activation at 1 to 20 uM measured after 48 hrs; format: functional
Mus musculus [6] = organism: Mus musculus; test: Immunosuppressive activity in BALB/c mouse lymph node cells assessed as inhibition of concanavalin A stimulated T-cell proliferation at 1 to 20 uM measured after 48 hrs by CCK8 assay; format: functional
Mus musculus [7] = organism: Mus musculus; test: Immunosuppressive activity in BALB/c mouse lymph node cells assessed as inhibition of concanavalin A stimulated T-cell proliferation by measuring increase in LDH release at 1 to 20 uM; format: functional
[8] = Immunosuppressive activity in concanavalin A stimulated BALB/c mouse lymph node cells assessed as induction of apoptosis by measuring viable cells at 1 uM measured after 48 hrs by Annexin-V/propidium iodide staining based flow cytometry (reference value: 99.7%); format: functional
[9] = Immunosuppressive activity in concanavalin A stimulated BALB/c mouse lymph node cells assessed as induction of apoptosis by measuring early apoptotic cells at 1 uM measured after 48 hrs by Annexin-V/propidium iodide staining based flow cytometry (reference value: 0.1%); format: functional
[10] = Immunosuppressive activity in concanavalin A stimulated BALB/c mouse lymph node cells assessed as induction of apoptosis by measuring late apoptotic cells at 1 uM measured after 48 hrs by Annexin-V/propidium iodide staining based flow cytometry (reference value: 0.2%); format: functional
[11] = Immunosuppressive activity in concanavalin A stimulated BALB/c mouse lymph node cells assessed as induction of apoptosis by measuring necrotic cells at 1 uM measured after 48 hrs by Annexin-V/propidium iodide staining based flow cytometry (reference value: 0%); format: functional
[12] = Immunosuppressive activity in concanavalin A stimulated BALB/c mouse lymph node cells assessed as induction of apoptosis by measuring viable cells at 10 uM measured after 48 hrs by Annexin-V/propidium iodide staining based flow cytometry (reference value: 99.7%); format: functional
[13] = Immunosuppressive activity in concanavalin A stimulated BALB/c mouse lymph node cells assessed as induction of apoptosis by measuring early apoptotic cells at 10 uM measured after 48 hrs by Annexin-V/propidium iodide staining based flow cytometry (reference value: 0.1%); format: functional
[14] = Immunosuppressive activity in concanavalin A stimulated BALB/c mouse lymph node cells assessed as induction of apoptosis by measuring late apoptotic cells at 10 uM measured after 48 hrs by Annexin-V/propidium iodide staining based flow cytometry (reference value: 0.2%); format: functional
[15] = Immunosuppressive activity in concanavalin A stimulated BALB/c mouse lymph node cells assessed as induction of apoptosis by measuring necrotic cells at 10 uM measured after 48 hrs by Annexin-V/propidium iodide staining based flow cytometry (reference value: 0%); format: functional
[16] = Immunosuppressive activity in concanavalin A stimulated BALB/c mouse lymph node cells assessed as induction of apoptosis by measuring viable cells at 20 uM measured after 48 hrs by Annexin-V/propidium iodide staining based flow cytometry (reference value: 99.7%); format: functional
[17] = Immunosuppressive activity in concanavalin A stimulated BALB/c mouse lymph node cells assessed as induction of apoptosis by measuring early apoptotic cells at 20 uM measured after 48 hrs by Annexin-V/propidium iodide staining based flow cytometry (reference value: 0.1%); format: functional
[18] = Immunosuppressive activity in concanavalin A stimulated BALB/c mouse lymph node cells assessed as induction of apoptosis by measuring late apoptotic cells at 20 uM measured after 48 hrs by Annexin-V/propidium iodide staining based flow cytometry (reference value: 0.2%); format: functional
[19] = Immunosuppressive activity in concanavalin A stimulated BALB/c mouse lymph node cells assessed as induction of apoptosis by measuring necrotic cells at 20 uM measured after 48 hrs by Annexin-V/propidium iodide staining based flow cytometry (reference value: 0%); format: functional
Mus musculus [20] = organism: Mus musculus; test: Immunosuppressive activity in concanavalin A stimulated BALB/c mouse lymph node cells assessed as increase in ratio of Bax/Bcl2 level at 1 to 20 uM measured after 48 hrs by Western blotting analysis; format: functional; how it was run: as §1
Mus musculus [21] = organism: Mus musculus; test: Immunosuppressive activity in concanavalin A stimulated BALB/c mouse lymph node cells assessed as caspase-9 activation at 1 to 20 uM measured after 48 hrs; format: functional
[22] = molecular target: RAC-alpha serine/threonine-protein kinase (Mus musculus) (UniProt P31750); test: Inhibition of AKT phosphorylation in concanavalin A stimulated BALB/c mouse lymph node cells assessed as IL4 level at 1 uM measured after 48 hrs by ELISA (reference value: 142.4 +/- 12.4 pg/ml)
[23] = molecular target: RAC-alpha serine/threonine-protein kinase (Mus musculus) (UniProt P31750); test: Inhibition of AKT phosphorylation in concanavalin A stimulated BALB/c mouse lymph node cells assessed as IL4 level at 10 uM measured after 48 hrs by ELISA (reference value: 142.4 +/- 12.4 pg/ml)
[24] = molecular target: RAC-alpha serine/threonine-protein kinase (Mus musculus) (UniProt P31750); test: Inhibition of AKT phosphorylation in concanavalin A stimulated BALB/c mouse lymph node cells assessed as IL4 level at 20 uM measured after 48 hrs by ELISA (reference value: 142.4 +/- 12.4 pg/ml)
How it was run: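 ELISA for IL-4 or IFN-γ in culture medium: BALB/c […] cells, 2 × 10^6 cells/well, stimulated with ConA (5 μg/mL) with compound at 1, 10, 20 μM for 48 h; absorbance at 450 nm; means ± SEM of three independent experiments.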

[25] = molecular target: RAC-alpha serine/threonine-protein kinase (Mus musculus) (UniProt P31750); test: Inhibition of AKT phosphorylation in concanavalin A stimulated BALB/c mouse lymph node cells assessed as IFNgamma level at 1 uM measured after 48 hrs by ELISA (reference value: 575.9 +/- 8.2 pg/ml)
[26] = molecular target: RAC-alpha serine/threonine-protein kinase (Mus musculus) (UniProt P31750); test: Inhibition of AKT phosphorylation in concanavalin A stimulated BALB/c mouse lymph node cells assessed as IFNgamma level at 20 uM measured after 48 hrs by ELISA (reference value: 575.9 +/- 8.2 pg/ml)
[27] = molecular target: RAC-alpha serine/threonine-protein kinase (Mus musculus) (UniProt P31750); test: Inhibition of AKT phosphorylation in concanavalin A stimulated BALB/c mouse lymph node cells at 20 uM measured after 48 hrs by Western blotting analysis

RAC-alpha serine/threonine-protein kinase (Mus musculus), sequence (P31750 whole entry): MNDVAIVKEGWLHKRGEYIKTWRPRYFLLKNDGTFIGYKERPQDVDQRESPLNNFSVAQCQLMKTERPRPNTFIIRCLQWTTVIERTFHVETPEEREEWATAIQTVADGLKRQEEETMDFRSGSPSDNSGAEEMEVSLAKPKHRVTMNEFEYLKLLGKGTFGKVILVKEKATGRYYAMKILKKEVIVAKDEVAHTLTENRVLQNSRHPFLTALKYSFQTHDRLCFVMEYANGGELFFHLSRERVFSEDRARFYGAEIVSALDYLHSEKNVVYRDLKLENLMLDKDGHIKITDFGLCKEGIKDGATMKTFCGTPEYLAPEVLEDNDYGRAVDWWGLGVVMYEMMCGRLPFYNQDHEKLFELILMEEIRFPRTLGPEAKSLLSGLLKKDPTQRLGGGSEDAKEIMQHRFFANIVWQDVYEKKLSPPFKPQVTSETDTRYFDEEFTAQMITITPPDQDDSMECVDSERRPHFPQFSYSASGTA

SMILES: CC(C)C[C@H](c1c(O)c(C=O)c(O)c(C=O)c1O)[C@@]1(C)CC[C@@H]2[C@@H]1[C@H]1[C@@H](CC[C@]2(C)O)C1(C)C
CC50 at 48 h [1]: 597 µM | IC50 [2]: 26.3 µM | Ratio CC50/IC50 [3]: 22.7

SMILES: C=C1CC[C@@H]2[C@H](C3C1CC[C@]3(C)C(CC(C)C)c1c(O)c(C=O)c(O)c(C=O)c1O)C2(C)C (stereo partly drawn)
CC50 at 48 h [1]: 541 µM | IC50 [2]: 69.6 µM | Ratio CC50/IC50 [3]: 8.3

SMILES: CCC(C)C(=O)c1c(O)c(C)c(OC)c(C)c1O (stereo not drawn)
CC50 at 48 h [1]: 623 µM | IC50 [2]: 70.2 µM | Ratio CC50/IC50 [3]: 8.9

SMILES: CC(C)C[C@H](c1c(O)c(C=O)c(O)c(C=O)c1O)C1CC[C@@H](C)C2=C[C@@H](C(C)(C)O)CC[C@@]21C (stereo partly drawn)
CC50 at 48 h [1]: 544 µM | IC50 [2]: 52.3 µM | Ratio CC50/IC50 [3]: 10.4

SMILES: CC(C)C[C@@H]1c2c(O)c(C=O)c(O)c(C=O)c2O[C@]2(C)C=C[C@@](O)(C(C)C)CC12 (stereo partly drawn)
CC50 at 48 h [1]: 656 µM | IC50 [2]: 10.2 µM | Ratio CC50/IC50 [3]: 64.2

SMILES: COc1c(C)c(O)c(C)c(O)c1C(=O)CC(C)C
CC50 at 48 h [1]: 670 µM | IC50 [2]: 133 µM | Ratio CC50/IC50 [3]: 5

Activity [22]: 118 pg/mL | Activity [23]: 99.7 pg/mL | Activity [24]: 68.9 pg/mL | Activity [25]: 347 pg/mL | Activity [26]: 52.5 pg/mL | inhibition [27]: Active
SMILES: CC(C)C[C@H]1c2c(O)c(C=O)c(O)c(C=O)c2O[C@]2(C)C=C[C@@](O)(C(C)C)CC12 (stereo partly drawn)
Activity (Mus musculus [4]): Active | Activity (Mus musculus [5]): Active | CC50 at 48 h [1]: 664 µM | IC50 [2]: 11.8 µM | Ratio CC50/IC50 [3]: 56.3 | Activity (Mus musculus [6]): Active | Activity (Mus musculus [7]): Active | Activity [8]: 47.5% | Activity [9]: 25.1% | Activity [10]: 18.3% | Activity [11]: 9.1% | Activity [12]: 32.3% | Activity [13]: 42.7% | Activity [14]: 19.3% | Activity [15]: 5.7% | Activity [16]: 4.2% | Activity [17]: 63.1% | Activity [18]: 31.7% | Activity [19]: 1% | Activity (Mus musculus [20]): Active | Activity (Mus musculus [21]): Active

SMILES: C/C1=C/[C@H]2[C@@H](CC[C@]3(C)Oc4c(C=O)c(O)c(C=O)c(O)c4[C@@H](CC(C)C)C3CC1)C2(C)C (stereo partly drawn)
CC50 at 48 h [1]: 600 µM | IC50 [2]: 129 µM | Ratio CC50/IC50 [3]: 4.6

SMILES: CC(C)C[C@@H](c1c(O)c(C=O)c(O)c(C=O)c1O)[C@@]1(C)C=C2C(C)CC[C@H](C(C)(C)O)C2CC1 (stereo partly drawn)
CC50 at 48 h [1]: 596 µM | IC50 [2]: 41.2 µM | Ratio CC50/IC50 [3]: 14.5

SMILES: CC(C)C[C@H]1c2c(O)c(C=O)c(O)c(C=O)c2O[C@]23CC[C@@]1(C)C2[C@H]1[C@@H](CC[C@@H]3C)C1(C)C (stereo partly drawn)
CC50 at 48 h [1]: 588 µM | IC50 [2]: 69.3 µM | Ratio CC50/IC50 [3]: 8.5

SMILES: CC(C)C[C@@H](c1c(O)c(C=O)c(O)c(C=O)c1O)[C@@]1(C)CC[C@@H]2[C@@H]1[C@H]1[C@@H](CC[C@@]2(C)O)C1(C)C [MACROCARPAL A]
CC50 at 48 h [1]: 597 µM | IC50 [2]: 20.4 µM | Ratio CC50/IC50 [3]: 29.2

SMILES: CC(C)CC(=O)c1c(O)c(C=O)c(O)c(C[C@H]2CC[C@H](C)C3=C[C@@H](C(C)(C)O)CC[C@@]32C)c1O
CC50 at 48 h [1]: 578 µM | IC50 [2]: 19.1 µM | Ratio CC50/IC50 [3]: 30.2

SMILES: CC(C)CC(=O)c1c(O)c(C=O)c(O)c(C[C@H]2CC[C@@](C)(O)C3[C@H]4[C@@H](CC[C@@]32C)C4(C)C)c1O (stereo partly drawn)
CC50 at 48 h [1]: 598 µM | IC50 [2]: 35.3 µM | Ratio CC50/IC50 [3]: 16.9

SMILES: CC(C)C[C@@H](c1c(O)c(C=O)c(O)c(C=O)c1O)C1CC[C@@H](C)C2=C[C@@H](C(C)(C)O)CC[C@@]21C (stereo partly drawn)
CC50 at 48 h [1]: 602 µM | IC50 [2]: 42.4 µM | Ratio CC50/IC50 [3]: 14.2

SMILES: CC(C)CC(=O)c1c(O)c(C=O)c(O)c(C[C@@]2(C)CCC3C2[C@H]2[C@@H](CC[C@@]3(C)O)C2(C)C)c1O (stereo partly drawn)
CC50 at 48 h [1]: 554 µM | IC50 [2]: 18.2 µM | Ratio CC50/IC50 [3]: 30.5

SMILES: CO[C@]1(C)CC[C@@H]2[C@H]([C@H]3[C@H]1CC[C@]3(C)[C@H](CC(C)C)c1c(O)c(C=O)c(O)c(C=O)c1O)C2(C)C
CC50 at 48 h [1]: 562 µM | IC50 [2]: 35.8 µM | Ratio CC50/IC50 [3]: 15.7

SMILES: CO[C@]1(C)CC[C@@H]2[C@H]([C@H]3[C@H]1CC[C@]3(C)[C@@H](CC(C)C)c1c(O)c(C=O)c(O)c(C=O)c1O)C2(C)C
CC50 at 48 h [1]: 578 µM | IC50 [2]: 68.4 µM | Ratio CC50/IC50 [3]: 8.5

SMILES: CC(C)C[C@H](c1c(O)c(C=O)c(O)c(C=O)c1O)[C@@]1(C)CC[C@@H]2[C@@H]1[C@H]1[C@@H](CC[C@@]2(C)O)C1(C)C [MACROCARPAL B]
CC50 at 48 h [1]: 570 µM | IC50 [2]: 31.2 µM | Ratio CC50/IC50 [3]: 18.4
